Most compounds without a hit are left out; they make up all but 2% or so of the library.
DNMT1 block: DNMT1 (human) enzyme inhibition. DNMT1 molecular beacon, Hinp1I cleavage, fluorescence. inhibition (reported as % activation of signal), % at 10 µM. hit rate 0.83% among 360,000; in the data active means inhibition above about 50%
LMPTP inh: blocks human LMPTP phosphatase; recombinant LMPTP-A, OMFP fluorogenic substrate, fluorescence intensity; inhibition, % at 20 µM; hit rate 0.22% among 360,000; AID 651560;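 active means compounds that cut the enzyme signal by at least half of the control window in the single-dose screen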
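Assay system: LMPTP-A, protein tyrosine phosphatase of low molecular weight / Medium: pH 6.0 Bis-Tris buffer with DTT and Triton X-100 / Schedule: 50 min enzyme reaction at room temperature, protected from light / Measured by: endpoint fluorescence intensity from OMFP dephosphorylation / Read-out basis: % inhibition relative to no-enzyme and uninhibited control wells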
Rpn11 block: inhibitors of human proteasome Rpn11; O00487; human 26S proteasome, Ub4-pepOG fluorescence polarization; 20S core pre-blocked with epoxomicin; inhibition, % at 20 µM; hit rate 0.59% among 360,000; AID 588493;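 active means inhibition at 20 µM, scaled to each plate's controls, above about 33%, limit read from the data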
Scp1 inh: blocks human Scp-1 phosphatase activity; Recombinant Scp1, phosphopeptide, malachite green phosphate absorbance; inhibition, % at 20 µM; hit rate 0.88% among 340,000;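 active means inhibition above about 50% at 20 µM, limit read from the data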
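System: SCP-1 catalytic domain; Reagent: Phospho 17-mer peptide substrate; Doses: one concentration, 20 µM, with 1.0% DMSO; Incubation: 45 min room-temperature reaction, 5 min colour, 30 min stabiliser; Signal: Phosphate-binding colour reagent, absorbance read at 630 nm.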
STEP block: inhibitors of human striatal-enriched phosphatase STEP. recombinant STEP, OMFP fluorogenic substrate, fluorescence. P54829. hit rate 0.25% among 360,000. AID 588621. inhibition, % at 20 µM;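 active means inhibition at 20 µM, scaled per plate between control wells, above about 37%, limit read from the data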
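material = STEP tyrosine phosphatase | reagent = fluorogenic phosphatase substrate OMFP at 25 µM final | doses = single compound dose of 20 µM, 1% DMSO final | schedule = 20 min reaction, room temperature, in the dark | measured by = fluorescence, 480/540 nm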
Scp1 confirm: Scp-1 (human) inhibition, single-dose confirmed | inhibition, % at 20 µM | recombinant SCP-1 catalytic domain, phosphate release, malachite green absorbance | shares compounds with Scp1 inh | hit rate 61% among 2,500 | AID 540281
Scp-1 MG ctr: colorimetric interference in Scp-1 counter-screen; shares compounds with Scp1 inh; Colorimetric interference counterscreen, malachite green absorbance 630 nm; apparent inhibition (interference), % at 20 µM; 2,500 tested, under 10 active;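 further: compounds added after enzyme reaction finished so only phosphate colour detection is probed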
Scp-1 Tm shift: validation of human Scp-1 inhibitors by thermal shift binding. AID 540329. Recombinant SCP1, Sypro Orange thermal shift Tm. hit rate 25% among 1,500. thermal shift relative to vanadate control, % at 40 µM. shares compounds with Scp1 inh;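 active means substances whose mean melting-temperature shift, as a percentage of the reference inhibitor's shift, reaches about 5.3%, limit read from the data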
Beacon interf DR: counter-screen for DNMT1 inhibitors: spectral interference, dose response; shares compounds with DNMT1 block; molecular beacon fluorescence; IC50, µM; 200 tested, under 10 active; call rule not given here
DNMT1 inh conf: confirmation of human DNMT1 inhibitors; hit rate 8% among 2,300; shares compounds with DNMT1 block; DNMT1 molecular beacon HinP1I cleavage, fluorescence; inhibition, % at 10 µM;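 active means average inhibition of at least 30% in the single-concentration confirmation test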
Beacon interf: beacon fluorescence artifact counter-screen. shares compounds with DNMT1 block. DNMT1 molecular beacon spectral interference counterscreen, fluorescence 485/520. activation (fluorescence interference), % at 10 µM. hit rate 1% among 2,300;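 active means activation of at least 30% at 10 µM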;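 further: DNMT1 catalytic domain with a HinP1I cleavage step and a FAM/dabcyl DNA beacon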
Rpn11 confirm: Rpn11 inhibition confirmation, single concentration | inhibition, % at 20 µM | hit rate 29% among 1,900 | shares compounds with Rpn11 block | AID 602318 | purified human 26S proteasome, Ub4-pepOG fluorescence polarization; proteasome pretreated with epoxomicin; in the data active means inhibition above about 40%
MMP-2 inh: blocks human MMP-2, flagging nonselective RPN11 hits; shares compounds with Rpn11 block; recombinant MMP-2, FRET peptide cleavage fluorescence; inhibition, % at 20 µM; hit rate 4% among 1,900; AID 602330; in the data active means inhibition above about 40%;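 further: human MMP-2 activated beforehand with APMA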
Thrombin inh: counter-screen for RPN11 inhibitors: inhibition of bovine thrombin | bovine thrombin cleavage of Ub4-pepOG, fluorescence polarization | AID 602333 | shares compounds with Rpn11 block | inhibition, % at 20 µM | hit rate 13% among 1,900;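 active means mean inhibition at least 40% at 20 µM, or signal 3 deviations below plate average, so some actives read negative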
Target sequence (P00735 whole entry, looked up): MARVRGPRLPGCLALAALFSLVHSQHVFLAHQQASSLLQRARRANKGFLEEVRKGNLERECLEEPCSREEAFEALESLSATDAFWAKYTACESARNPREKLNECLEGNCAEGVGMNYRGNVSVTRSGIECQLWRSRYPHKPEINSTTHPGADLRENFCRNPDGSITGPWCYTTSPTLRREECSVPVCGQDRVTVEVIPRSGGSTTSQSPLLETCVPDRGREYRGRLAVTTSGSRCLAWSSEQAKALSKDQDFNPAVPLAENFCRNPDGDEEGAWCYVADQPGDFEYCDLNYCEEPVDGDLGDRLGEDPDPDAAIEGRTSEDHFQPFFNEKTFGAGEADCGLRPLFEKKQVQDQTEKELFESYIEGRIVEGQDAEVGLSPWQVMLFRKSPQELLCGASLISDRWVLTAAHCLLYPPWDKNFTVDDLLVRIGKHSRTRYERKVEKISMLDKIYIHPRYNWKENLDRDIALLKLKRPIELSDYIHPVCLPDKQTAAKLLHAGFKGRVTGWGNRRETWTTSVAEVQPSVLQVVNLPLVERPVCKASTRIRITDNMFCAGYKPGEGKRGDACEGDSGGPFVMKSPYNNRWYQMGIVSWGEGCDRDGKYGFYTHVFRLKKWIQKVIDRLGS
STEP conf: confirmation of human STEP phosphatase inhibitors; shares compounds with STEP block; recombinant STEP, OMFP fluorogenic substrate, fluorescence; inhibition, % at 20 µM; hit rate 32% among 520; call rule not given here
Hits are given with their value; n = inactive; x = no result given.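 How the source made its calls, unless noted: active means inhibition of at least 30% at 20 µM; inactive means the rest.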

SMILES	DNMT1 block	LMPTP inh	Rpn11 block	Scp1 inh	STEP block	Scp1 confirm	Scp-1 MG ctr	Scp-1 Tm shift	DNMT1 inh conf	Beacon interf	Rpn11 confirm	MMP-2 inh	Thrombin inh	STEP conf	others
COc1ccccc1NC(=O)C(C)OC(=O)CCCc1c[nH]c2ccccc12 (stereo unspecified)	n	n	n	n	n	x	x	x	x	x	x	x	x	x
COCC(C)n1c(C)cc(C(=O)COC(=O)c2c(C)nn(-c3ccccc3)c2C)c1C (stereo unspecified)	n	n	n	n	n	x	x	x	x	x	x	x	x	x
N#CC(C(=O)NCCc1ccccc1)c1nc2ccccc2nc1N1CCOCC1 (stereo unspecified)	n	n	x	n	n	x	x	x	x	x	x	x	x	x
O=C(N/N=C/c1cccc([N+](=O)[O-])c1)c1cc2c(ccc3ccccc32)o1	n	64	n	99	99	68	n	n	x	x	x	x	x	n
COc1ccc(Oc2nnc(-c3ccc(C)cc3)c3ccccc23)cc1	n	n	n	n	n	x	x	x	x	x	x	x	x	x
COC(=O)COc1ccc2oc(=O)cc(-c3cc4cccc(OC)c4o3)c2c1	n	61	n	75	75	56	n	n	x	x	x	x	x	n
O=C(Nc1cccc(-c2nc3ccccc3s2)c1)c1cc(=O)c2ccccc2o1	52	n	n	72	80	43	n	n	n	n	x	x	x	n
CCOc1ccc(S(=O)(=O)NCc2ccccc2Cl)cc1C(N)=O	n	n	n	n	n	n	n	x	x	x	x	x	x	x
CCNC(=O)C1(C)CCCN(C(=O)C2(c3ccc(Cl)cc3)CCCC2)C1 (stereo unspecified)	n	n	n	x	n	x	x	x	x	x	x	x	x	x
COc1cccc2cc(C(=O)Nc3cccc(C)n3)c(=O)oc12	74	n	n	102	56	60	n	n	n	n	x	x	x	n
CN(C)c1cc(-c2ccc(Cl)c(Cl)c2)oc(=O)c1Cl	62	60	n	107	96	81	n	n	n	n	x	x	x	n
COc1cc(/C=C(\CCC(=O)O)c2nc3ccccc3s2)ccc1OCC(=O)Nc1c(Cl)cccc1Cl	52	n	73	75	49	52	n	n	70	n	n	n	n	n	Beacon interf DR=n
O=c1[nH]c(Nc2ccccn2)cc2ccccc12	n	n	n	n	n	x	x	x	x	x	x	x	x	x
O=C1CCCN1CCCNC(=S)Nc1ccc(Nc2ccccc2)cc1	n	n	n	n	n	x	x	x	x	x	x	x	x	x
C#CCn1c(=O)cc(C)c2ccccc21	n	n	n	n	n	x	x	x	x	x	x	x	x	x
O=c1ccccn1Cc1ccccc1F	n	n	n	n	n	x	x	x	x	x	x	x	x	x
O=C1NN(c2cccc(Br)c2)C(=O)/C1=C\c1ccc(N2CCOCC2)cc1	65	66	n	52	82	48	n	n	n	n	x	x	x	72
COc1ccc2cc3c(N)nn(C(=O)c4cccc([N+](=O)[O-])c4)c3nc2c1	77	66	x	98	98	79	n	n	n	n	x	x	x	n
O=C(N/N=C/c1ccccc1Cl)c1nc2ccc([N+](=O)[O-])cc2c(=O)[nH]1	n	n	n	70	54	32	n	7.5	x	x	x	x	x	n
O=C(CCS(=O)(=O)c1ccc(Br)cc1)NCc1ccc(F)cc1	51	n	n	81	40	41	n	n	n	n	x	x	x	n
CCOC(=O)CC(=O)CSc1nc(-c2cccnc2)cc(C)c1C#N	n	n	n	n	n	x	x	x	x	x	x	x	x	x
Cn1cnnc1SCC(=O)Nc1sc2c(c1C(N)=O)CCC2	85.0	n	40.9	64.8	n	73.3	n	12.8	n	n	n	n	n	x
FC(F)(F)c1ccc(Nc2nnnc3ccccc23)cc1	n	51	n	73	97	62	n	n	x	x	x	x	x	n
Cc1ccc(NC(=O)CN(C)C(=O)c2cccc(-n3cccc3)c2)cc1	100	n	57	91	n	72	n	n	34	n	85	n	n	x	Beacon interf DR=n
O=C1CCCN1CCCNC(=S)Nc1ccccc1	n	n	n	n	n	n	n	x	x	x	x	x	x	x
SMILES	DNMT1 block	LMPTP inh	Rpn11 block	Scp1 inh	STEP block	Scp1 confirm	Scp-1 MG ctr	Scp-1 Tm shift	DNMT1 inh conf	Beacon interf	Rpn11 confirm	MMP-2 inh	Thrombin inh	STEP conf	others
COc1cc(Cl)c(C)cc1NC(=O)CSc1sc2c(O)cc(=O)[nH]c2c1C#N	n	n	40.0	64.9	n	76.4	n	12.7	x	x	n	n	n	x
CCOc1ccc(C(=O)N/N=C/c2cc([N+](=O)[O-])cs2)cc1	n	71	n	107	91	82	n	n	n	n	x	x	x	n
C=CC1=C(C(=O)O)N2C(=O)C(NC(=O)Cc3ccccc3)C2SC1 (stereo unspecified)	90	73	138	96	88	78	n	n	n	n	n	n	n	36
O=C(COc1ccc(/C=N/NC(=O)c2ccc(O)cc2)cc1)Nc1cccc([N+](=O)[O-])c1	n	59	n	96	74	61	n	13	x	x	x	x	x	94
CCOc1ccc(S(=O)(=O)NCc2ccccc2)cc1C(N)=O	n	n	n	n	n	x	x	x	x	x	x	x	x	x
COc1ccc(-c2csc3nc(C)nc(N4CCCCC4)c23)cc1OC	n	n	n	n	n	x	x	x	x	x	x	x	x	x
CC(=O)Nc1ccc(S(=O)(=O)Nc2nc3ccccc3nc2Nc2cccc(O)c2)cc1	n	n	n	n	n	x	x	x	x	x	x	x	x	x
